The values below come from ChEMBL document CHEMBL2069294, “Synthesis and evaluation of hybrid drugs for a potential HIV/AIDS-malaria combination therapy” (Bioorg Med Chem, 2012).

A short description of test [1]: Selectivity index, ratio of CC50 for human HeLa cells to IC50 for Plasmodium falciparum 3D7 ring stage cells. It is filed as functional. In outline:
(§1)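 Ratio of HeLa MTT CC50 to Malstat IC50 against the stated P. falciparum strain (ring-stage, triplicate, 1% parasitemia).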

Test [2] has as its system Human immunodeficiency virus 1. As to the kind of experiment: Antiviral activity against VSV-G pseudotyped HIV1 lentiviral particles infected in human HeLa cells incubated for 48 hrs by spectrofluorometry. Type of test: functional, organism-based.
A short description of test [3]: Selectivity index, ratio of CC50 for human HeLa cells to IC50 for Plasmodium falciparum Dd2 ring stage cells. It is filed as functional. In outline:
as §1

The subject of test [4] is Plasmodium falciparum. As to the kind of experiment: Antiplasmodial activity against drug resistant Plasmodium falciparum Dd2 ring stage cells assessed as reduction parasitemia by Malstat assay. It is filed as functional, organism-based.
For another test, the system named is HeLa. As to the kind of experiment: Cytotoxicity against human HeLa cells by MTT assay. Type of test: cell-based. In outline:
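MTT reduction assay on HeLa cells (DMEM, 10% heat-inactivated FCS) with serial dilutions; CC50 taken as concentration giving 50% growth inhibition, ± SEM.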
(In general: Formazan colour is commonly taken as a measure of viable cells.)

Test [5] deals with Plasmodium falciparum. As to the kind of experiment: Antiplasmodial activity against Plasmodium falciparum 3D7 ring stage cells assessed as reduction parasitemia by Malstat assay. Type of test: functional, organism-based.
Where [6] appears, read: Plasmodium falciparum, 3D7, read-out: IC50.
Setting [7] is: Human immunodeficiency virus 1, HeLa, 48 h, read-out: IC50.

Each structure is given as a SMILES string.

Regarding `Cc1cn([C@H]2C[C@H](NC(=O)NCCNc3ccnc4cc(Cl)ccc34)[C@@H](CO[Si](c3ccccc3)(c3ccccc3)C(C)(C)C)O2)c(=O)[nH]c1=O`, the “Ratio CC50/IC50” value in test [1] came out at 64.3; in test [3] it was 69.9. For the same compound, the IC50 entry is “Not Active” in test [2] (hela), 0.34 µM in the test with Plasmodium falciparum [4], 23.8 µM in the test with HeLa and 0.37 µM in the test with Plasmodium falciparum [5] (setting [6]).
Turning to `Cc1cn([C@H]2C[C@H](NC(=O)NCCCCCNc3ccnc4cc(Cl)ccc34)[C@@H](CO)O2)c(=O)[nH]c1=O`, the “Ratio CC50/IC50” value in test [1] was over 19.3; in test [3], over 12.5. Further, the IC50 result in test [2] (hela) is “Not Active”; with Plasmodium falciparum [4], 8.02 µM; with HeLa it was over 100 µM; with Plasmodium falciparum [5] (setting [6]), 5.18 µM.
Regarding `CCN(CC)CCCC(C)Nc1ccnc2cc(Cl)ccc12` (centres undefined) [CHLOROQUINE], the IC50 in test [2] (setting [7]) is 12.5 µM; in the test with HeLa, over 100 µM.
Regarding `NCCNc1ccnc2cc(Cl)ccc12`, the “Ratio CC50/IC50” value in test [1] was 2114.7; in test [3], 275.8. Moreover, the IC50 entry was “Not Active” in test [2] (hela), 63.4 µM in the test on HeLa and 0.03 µM in the test with Plasmodium falciparum [5] (setting [6]).
For the compound `Cc1cn([C@H]2C[C@H](NC(=O)CC3CCC4(CC3)OOC3(OO4)C4CC5CC(C4)CC3C5)[C@@H](CO)O2)c(=O)[nH]c1=O` (some centres undefined), the “Ratio CC50/IC50” value in test [1] came to 106.3; in test [3] it was 233.8. Besides, the IC50 result in test [2] (hela) was “Not Active”; with Plasmodium falciparum [4], 0.1 µM; with HeLa, 23.4 µM; with Plasmodium falciparum [5] (setting [6]), 0.22 µM.
For the compound `Cc1cn([C@H]2C[C@H](NC(=O)NCCNc3ccnc4cc(Cl)ccc34)[C@@H](CO)O2)c(=O)[nH]c1=O`, the results for the “Ratio CC50/IC50” value in test [1] and in test [3] were over 28.3 and over 3.2, respectively. Further, the IC50 result was “Not Active” in test [2] (hela), 31.6 µM in the test on Plasmodium falciparum [4], over 100 µM with HeLa and 3.53 µM in the test on Plasmodium falciparum [5] (setting [6]).
For the compound `Cc1cn([C@H]2C[C@H](NC(=O)C(=O)NCCCCCNc3ccnc4cc(Cl)ccc34)[C@@H](CO)O2)c(=O)[nH]c1=O`, the “Ratio CC50/IC50” value is recorded as over 51.5 in test [1] and over 9.5 in test [3]. Moreover, the IC50 entry was “Not Active” in test [2] (hela), 10.6 µM in the test on Plasmodium falciparum [4], over 100 µM in the test with HeLa and 1.94 µM in the test with Plasmodium falciparum [5] (setting [6]).
For the compound `NCCCCCNc1ccnc2cc(Cl)ccc12`, the entries for the “Ratio CC50/IC50” value in test [1] and in test [3] were over 435.7 and over 246.3, respectively. Besides, the IC50 result is “Not Active” in test [2] (hela), 0.23 µM in the test on Plasmodium falciparum [4], 56.6 µM in the test with HeLa and 0.13 µM in the test on Plasmodium falciparum [5] (setting [6]).
Turning to `OCc1cccc(Nc2ccnc3cc(Cl)ccc23)c1`, the “Ratio CC50/IC50” value is over 70.4 in test [1] and over 68.5 in test [3]. Moreover, the IC50 result is “Not Active” in test [2] (hela), 1.46 µM in the test on Plasmodium falciparum [4], over 100 µM with HeLa and 1.42 µM in the test on Plasmodium falciparum [5] (setting [6]).
For the compound `CCOC(=O)C(=O)N[C@H]1C[C@H](n2cc(C)c(=O)[nH]c2=O)O[C@@H]1CO[Si](c1ccccc1)(c1ccccc1)C(C)(C)C`, the entries for the “Ratio CC50/IC50” value in test [1] and in test [3] were 5.75 and 5.3, respectively. Besides, the IC50 result in test [2] (hela) was “Not Active”; in the test with Plasmodium falciparum [4], 12.1 µM; in the test with HeLa it was 64 µM; in the test with Plasmodium falciparum [5] (setting [6]), 11.1 µM.
Turning to `Cc1cn([C@H]2C[C@H](N=[N+]=[N-])[C@@H](CO)O2)c(=O)[nH]c1=O` [ZIDOVUDINE], the IC50 in test [2] (setting [7]) was 0.04 µM; with HeLa, over 100 µM; with Plasmodium falciparum [5] it was “Not Active”.
Turning to `OCCNc1ccnc2cc(Cl)ccc12`, the “Ratio CC50/IC50” value in test [1] is listed as over 45.5; in test [3] it was over 58.1. Moreover, the IC50 result in test [2] (hela) was “Not Active”; in the test on Plasmodium falciparum [4] it was 1.72 µM; in the test on HeLa, over 100 µM; in the test with Plasmodium falciparum [5] (setting [6]), 2.2 µM.

The IC50 is the concentration that inhibits the measured activity by half.
